Publication PMC6522132 (Cell chemical biology, 2017)

Columns and labels:
EphA4-LBD = EphA4-LBD (Homo sapiens, UniProt P54764); experiment: NMR ligand titration; type: binding; settings: result in words
Method in brief: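 Purified human EphA4 ligand-binding domain (LBD), 13Cε-methionine-labelled for the titration, in 50 mM potassium phosphate pH 6.5 with 100 mM NaCl, at 27 °C. 2D [13C,1H]- or [15N,1H]-HSQC spectra of 50 μM LBD were compared with and without test compound. The compound was titrated at 10–50 μM against a DMSO control, and binding was read as chemical-shift changes.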

wt-EphA4 LBD = wt-EphA4 LBD (Homo sapiens, UniProt P54764); experiment: Isothermal titration calorimetry; type: binding; settings: result in words
wt-EphA4 LBD, sequence (P54764 30-209 limits assumed): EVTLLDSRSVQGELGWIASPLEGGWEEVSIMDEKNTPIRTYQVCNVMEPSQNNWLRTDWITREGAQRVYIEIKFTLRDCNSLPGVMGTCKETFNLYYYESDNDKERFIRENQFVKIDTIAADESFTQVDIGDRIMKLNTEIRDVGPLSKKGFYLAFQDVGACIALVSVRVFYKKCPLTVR

EphA4-LBD, sequence (P54764 30-209 limits assumed): as above

What does the source list for `CC[C@H]1CN2CC[C@]3(C(=O)Nc4ccccc43)[C@@H]2C[C@@H]1/C(=C\OC)C(=O)OC` [rhyncophilin]?
binding to EphA4-LBD in NMR assay (EphA4-LBD): inactive; binding to EphA4-LBD in ITC assay (wt-EphA4 LBD): inactive
